Experimental data reported in ChEMBL document CHEMBL4689842, “EUbOPEN Chemogenomics Library wave 1” (2021).

System: HEK-293T
Experiment: Multiplex assay against HEK293T;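 on Population Tubulin-Different-Phenotype (%): share of the cells with healthy nuclei that show this phenotype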
Assay type: toxicity, cell-based
Conditions: human
Summary of the method: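 Per cents of healthy-nucleus cells form the tubulin, mitochondrial-mass and membrane-permeability phenotype values. Live cells were stained at seeding with Hoechst33342, BioTracker Green Microtubule Cytoskeleton Dye, MitoTracker Red and Annexin V Alexa Fluor 680. After compound addition they were imaged on a CQ1 microscope at 37°C and 5% CO2, and CellPathfinder machine-learning gating split them into Hoechst high-intensity objects or normal cells, normal cells into healthy, pyknosed or fragmented nuclei, and pyknosed cells into mitotic or apoptotic.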

[1] = 12 h, 1 µM, compound concentration 1 uM, replicate 1
[2] = 12 h, 1 µM, compound concentration 1 uM, replicate 2
[3] = 12 h, 10 µM, compound concentration 10 uM, replicate 1
[4] = 12 h, 10 µM, compound concentration 10 uM, replicate 2
[5] = 24 h, 1 µM, compound concentration 1 uM, replicate 1
[6] = 24 h, 1 µM, compound concentration 1 uM, replicate 2
[7] = 24 h, 10 µM, compound concentration 10 uM, replicate 1
[8] = 24 h, 10 µM, compound concentration 10 uM, replicate 2
[9] = 48 h, 1 µM, compound concentration 1 uM, replicate 1
[10] = 48 h, 1 µM, compound concentration 1 uM, replicate 2
[11] = 48 h, 10 µM, compound concentration 10 uM, replicate 1
[12] = 48 h, 10 µM, compound concentration 10 uM, replicate 2

Cl.O=c1c2cccn2c2ccccc2n1CCCN1CCC(c2ccc(Cl)cc2)CC1
Population Apoptotic (%) [1]: 57%
Population Fragmented Nuclei (%) [1]: 7%
Population Healthy Nuclei (%) [1]: 47%
Population Hoechst High Intensity Objects (%) [1]: 10%
Population Membrane Permeable-Phenotype (%) [1]: 0%
Population Mitochondria Different-Phenotype (%) [1]: 95%
Population Mitotic Cells (%) [1]: 42%
Population Normal (%) [1]: 89%
Population Pyknosed Nuclei (%) [1]: 44%
Population Tubulin-Different-Phenotype (%) [1]: 80%
Total Cell Count [1]: 267
Population Apoptotic (%) [2]: 30%
Population Fragmented Nuclei (%) [2]: 5%
Population Healthy Nuclei (%) [2]: 38%
Population Hoechst High Intensity Objects (%) [2]: 5%
Population Membrane Permeable-Phenotype (%) [2]: 6%
Population Mitochondria Different-Phenotype (%) [2]: 65%
Population Mitotic Cells (%) [2]: 69%
Population Normal (%) [2]: 94%
Population Pyknosed Nuclei (%) [2]: 56%
Population Tubulin-Different-Phenotype (%) [2]: 59%
Total Cell Count [2]: 238
Population Apoptotic (%) [3]: 86%
Population Fragmented Nuclei (%) [3]: 8%
Population Healthy Nuclei (%) [3]: 34%
Population Hoechst High Intensity Objects (%) [3]: 17%
Population Membrane Permeable-Phenotype (%) [3]: 5%
Population Mitochondria Different-Phenotype (%) [3]: 100%
Population Mitotic Cells (%) [3]: 13%
Population Normal (%) [3]: 82%
Population Pyknosed Nuclei (%) [3]: 57%
Population Tubulin-Different-Phenotype (%) [3]: 94%
Total Cell Count [3]: 297
Population Apoptotic (%) [4]: 92%
Population Fragmented Nuclei (%) [4]: 7%
Population Healthy Nuclei (%) [4]: 19%
Population Hoechst High Intensity Objects (%) [4]: 9%
Population Mitochondria Different-Phenotype (%) [4]: 91%
Population Mitotic Cells (%) [4]: 7%
Population Normal (%) [4]: 90%
Population Pyknosed Nuclei (%) [4]: 72%
Population Tubulin-Different-Phenotype (%) [4]: 86%
Total Cell Count [4]: 212
Population Apoptotic (%) [5]: 53%
Population Fragmented Nuclei (%) [5]: 7%
Population Healthy Nuclei (%) [5]: 55%
Population Hoechst High Intensity Objects (%) [5]: 12%
Population Membrane Permeable-Phenotype (%) [5]: 1%
Population Mitochondria Different-Phenotype (%) [5]: 93%
Population Mitotic Cells (%) [5]: 46%
Population Normal (%) [5]: 87%
Population Pyknosed Nuclei (%) [5]: 37%
Population Tubulin-Different-Phenotype (%) [5]: 73%
Total Cell Count [5]: 278
Population Apoptotic (%) [6]: 38%
Population Fragmented Nuclei (%) [6]: 5%
Population Healthy Nuclei (%) [6]: 56%
Population Hoechst High Intensity Objects (%) [6]: 4%
Population Membrane Permeable-Phenotype (%) [6]: 4%
Population Mitochondria Different-Phenotype (%) [6]: 75%
Population Mitotic Cells (%) [6]: 61%
Population Normal (%) [6]: 95%
Population Pyknosed Nuclei (%) [6]: 38%
Population Tubulin-Different-Phenotype (%) [6]: 65%
Total Cell Count [6]: 296
Population Apoptotic (%) [7]: 84%
Population Fragmented Nuclei (%) [7]: 13%
Population Healthy Nuclei (%) [7]: 36%
Population Hoechst High Intensity Objects (%) [7]: 27%
Population Membrane Permeable-Phenotype (%) [7]: 6%
Population Mitochondria Different-Phenotype (%) [7]: 100%
Population Mitotic Cells (%) [7]: 15%
Population Normal (%) [7]: 72%
Population Pyknosed Nuclei (%) [7]: 50%
Population Tubulin-Different-Phenotype (%) [7]: 88%
Total Cell Count [7]: 286
Population Apoptotic (%) [8]: 98%
Population Fragmented Nuclei (%) [8]: 7%
Population Healthy Nuclei (%) [8]: 34%
Population Hoechst High Intensity Objects (%) [8]: 16%
Population Membrane Permeable-Phenotype (%) [8]: 3%
Population Mitochondria Different-Phenotype (%) [8]: 96%
Population Mitotic Cells (%) [8]: 1%
Population Normal (%) [8]: 83%
Population Pyknosed Nuclei (%) [8]: 58%
Population Tubulin-Different-Phenotype (%) [8]: 67%
Total Cell Count [8]: 206
Population Apoptotic (%) [9]: 43%
Population Healthy Nuclei (%) [9]: 77%
Population Hoechst High Intensity Objects (%) [9]: 7%
Population Membrane Permeable-Phenotype (%) [9]: 2%
Population Mitochondria Different-Phenotype (%) [9]: 63%
Population Mitotic Cells (%) [9]: 56%
Population Normal (%) [9]: 92%
Population Pyknosed Nuclei (%) [9]: 15%
Population Tubulin-Different-Phenotype (%) [9]: 59%
Total Cell Count [9]: 453
Population Apoptotic (%) [10]: 31%
Population Fragmented Nuclei (%) [10]: 7%
Population Healthy Nuclei (%) [10]: 70%
Population Hoechst High Intensity Objects (%) [10]: 5%
Population Membrane Permeable-Phenotype (%) [10]: 3%
Population Mitochondria Different-Phenotype (%) [10]: 32%
Population Mitotic Cells (%) [10]: 68%
Population Normal (%) [10]: 94%
Population Pyknosed Nuclei (%) [10]: 22%
Population Tubulin-Different-Phenotype (%) [10]: 54%
Total Cell Count [10]: 461
Population Apoptotic (%) [11]: 82%
Population Fragmented Nuclei (%) [11]: 15%
Population Healthy Nuclei (%) [11]: 35%
Population Hoechst High Intensity Objects (%) [11]: 38%
Population Membrane Permeable-Phenotype (%) [11]: 2%
Population Mitochondria Different-Phenotype (%) [11]: 97%
Population Mitotic Cells (%) [11]: 17%
Population Normal (%) [11]: 61%
Population Pyknosed Nuclei (%) [11]: 48%
Population Tubulin-Different-Phenotype (%) [11]: 79%
Total Cell Count [11]: 311
Population Apoptotic (%) [12]: 98%
Population Fragmented Nuclei (%) [12]: 13%
Population Healthy Nuclei (%) [12]: 42%
Population Hoechst High Intensity Objects (%) [12]: 30%
Population Membrane Permeable-Phenotype (%) [12]: 3%
Population Mitochondria Different-Phenotype (%) [12]: 98%
Population Mitotic Cells (%) [12]: 1%
Population Normal (%) [12]: 69%
Population Pyknosed Nuclei (%) [12]: 43%
Population Tubulin-Different-Phenotype (%) [12]: 64%
Total Cell Count [12]: 191

CN1CCC(=C2c3ccccc3CC(=O)c3sccc32)CC1.O=C(O)/C=C/C(=O)O [KETOTIFEN FUMARATE]
Population Apoptotic (%) [1]: 46%
Population Fragmented Nuclei (%) [1]: 10%
Population Healthy Nuclei (%) [1]: 37%
Population Hoechst High Intensity Objects (%) [1]: 13%
Population Membrane Permeable-Phenotype (%) [1]: 5%
Population Mitochondria Different-Phenotype (%) [1]: 73%
Population Mitotic Cells (%) [1]: 53%
Population Normal (%) [1]: 86%
Population Pyknosed Nuclei (%) [1]: 51%
Population Tubulin-Different-Phenotype (%) [1]: 40%
Total Cell Count [1]: 288
Population Apoptotic (%) [2]: 13%
Population Fragmented Nuclei (%) [2]: 4%
Population Healthy Nuclei (%) [2]: 40%
Population Hoechst High Intensity Objects (%) [2]: 4%
Population Membrane Permeable-Phenotype (%) [2]: 12%
Population Mitochondria Different-Phenotype (%) [2]: 17%
Population Mitotic Cells (%) [2]: 86%
Population Normal (%) [2]: 95%
Population Pyknosed Nuclei (%) [2]: 54%
Population Tubulin-Different-Phenotype (%) [2]: 28%
Total Cell Count [2]: 211
Population Apoptotic (%) [3]: 71%
Population Fragmented Nuclei (%) [3]: 11%
Population Healthy Nuclei (%) [3]: 28%
Population Hoechst High Intensity Objects (%) [3]: 10%
Population Membrane Permeable-Phenotype (%) [3]: 4%
Population Mitochondria Different-Phenotype (%) [3]: 98%
Population Mitotic Cells (%) [3]: 28%
Population Normal (%) [3]: 89%
Population Pyknosed Nuclei (%) [3]: 60%
Population Tubulin-Different-Phenotype (%) [3]: 97%
Total Cell Count [3]: 298
Population Apoptotic (%) [4]: 54%
Population Fragmented Nuclei (%) [4]: 7%
Population Healthy Nuclei (%) [4]: 22%
Population Hoechst High Intensity Objects (%) [4]: 5%
Population Membrane Permeable-Phenotype (%) [4]: 0%
Population Mitochondria Different-Phenotype (%) [4]: 100%
Population Mitotic Cells (%) [4]: 45%
Population Normal (%) [4]: 94%
Population Pyknosed Nuclei (%) [4]: 69%
Population Tubulin-Different-Phenotype (%) [4]: 100%
Total Cell Count [4]: 177
Population Apoptotic (%) [5]: 50%
Population Fragmented Nuclei (%) [5]: 12%
Population Healthy Nuclei (%) [5]: 42%
Population Hoechst High Intensity Objects (%) [5]: 8%
Population Membrane Permeable-Phenotype (%) [5]: 7%
Population Mitochondria Different-Phenotype (%) [5]: 67%
Population Mitotic Cells (%) [5]: 49%
Population Normal (%) [5]: 91%
Population Pyknosed Nuclei (%) [5]: 44%
Population Tubulin-Different-Phenotype (%) [5]: 49%
Total Cell Count [5]: 307
Population Apoptotic (%) [6]: 13%
Population Fragmented Nuclei (%) [6]: 3%
Population Healthy Nuclei (%) [6]: 55%
Population Hoechst High Intensity Objects (%) [6]: 2%
Population Membrane Permeable-Phenotype (%) [6]: 14%
Population Mitochondria Different-Phenotype (%) [6]: 20%
Population Mitotic Cells (%) [6]: 86%
Population Normal (%) [6]: 97%
Population Pyknosed Nuclei (%) [6]: 41%
Population Tubulin-Different-Phenotype (%) [6]: 48%
Total Cell Count [6]: 251
Population Apoptotic (%) [7]: 75%
Population Fragmented Nuclei (%) [7]: 12%
Population Healthy Nuclei (%) [7]: 32%
Population Hoechst High Intensity Objects (%) [7]: 11%
Population Membrane Permeable-Phenotype (%) [7]: 1%
Population Mitochondria Different-Phenotype (%) [7]: 97%
Population Mitotic Cells (%) [7]: 24%
Population Normal (%) [7]: 88%
Population Pyknosed Nuclei (%) [7]: 55%
Total Cell Count [7]: 313
Population Apoptotic (%) [8]: 74%
Population Fragmented Nuclei (%) [8]: 4%
Population Healthy Nuclei (%) [8]: 35%
Population Hoechst High Intensity Objects (%) [8]: 4%
Population Membrane Permeable-Phenotype (%) [8]: 3%
Population Mitochondria Different-Phenotype (%) [8]: 95%
Population Mitotic Cells (%) [8]: 25%
Population Normal (%) [8]: 95%
Population Pyknosed Nuclei (%) [8]: 59%
Population Tubulin-Different-Phenotype (%) [8]: 98%
Total Cell Count [8]: 180
Population Apoptotic (%) [9]: 35%
Population Fragmented Nuclei (%) [9]: 12%
Population Healthy Nuclei (%) [9]: 40%
Population Hoechst High Intensity Objects (%) [9]: 15%
Population Membrane Permeable-Phenotype (%) [9]: 7%
Population Mitochondria Different-Phenotype (%) [9]: 52%
Population Mitotic Cells (%) [9]: 64%
Population Normal (%) [9]: 84%
Population Pyknosed Nuclei (%) [9]: 46%
Population Tubulin-Different-Phenotype (%) [9]: 52%
Total Cell Count [9]: 369
Population Apoptotic (%) [10]: 16%
Population Fragmented Nuclei (%) [10]: 4%
Population Healthy Nuclei (%) [10]: 79%
Population Hoechst High Intensity Objects (%) [10]: 4%
Population Membrane Permeable-Phenotype (%) [10]: 10%
Population Mitochondria Different-Phenotype (%) [10]: 11%
Population Mitotic Cells (%) [10]: 83%
Population Normal (%) [10]: 95%
Population Pyknosed Nuclei (%) [10]: 16%
Population Tubulin-Different-Phenotype (%) [10]: 38%
Total Cell Count [10]: 468
Population Apoptotic (%) [11]: 71%
Population Fragmented Nuclei (%) [11]: 21%
Population Healthy Nuclei (%) [11]: 40%
Population Hoechst High Intensity Objects (%) [11]: 13%
Population Membrane Permeable-Phenotype (%) [11]: 2%
Population Mitochondria Different-Phenotype (%) [11]: 93%
Population Mitotic Cells (%) [11]: 28%
Population Normal (%) [11]: 86%
Population Pyknosed Nuclei (%) [11]: 38%
Population Tubulin-Different-Phenotype (%) [11]: 95%
Total Cell Count [11]: 362
Population Apoptotic (%) [12]: 72%
Population Fragmented Nuclei (%) [12]: 2%
Population Healthy Nuclei (%) [12]: 70%
Population Hoechst High Intensity Objects (%) [12]: 4%
Population Membrane Permeable-Phenotype (%) [12]: 5%
Population Mitochondria Different-Phenotype (%) [12]: 86%
Population Mitotic Cells (%) [12]: 27%
Population Normal (%) [12]: 95%
Population Pyknosed Nuclei (%) [12]: 26%
Population Tubulin-Different-Phenotype (%) [12]: 93%
Total Cell Count [12]: 215
